The record followed here is ChEMBL document CHEMBL2331541, “Small molecule antivirulents targeting the iron-regulated heme oxygenase (HemO) of P. aeruginosa” (J Med Chem, 2013).

For experiment [1], the system named is Pseudomonas aeruginosa. Nature of the experiment: Antimicrobial activity against Pseudomonas aeruginosa PAO1 infected in Caenorhabditis elegans glp-4(bn2) assessed as increase in host lifespan at 250 ug/ml. In kind it is functional, organism-based. The method in brief:
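Synchronized glp-4(bn2) young adults (30) exposed 12 h to P. aeruginosa PAO1 lawn on PGS agar (peptone, NaCl, glucose, 0.15 M sorbitol), washed in M9, reseeded on E. coli OP50 PGS-agar plates containing inhibitor. Viability scored daily; death taken as no response to touch. Average of three experiments.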

Experiment [2] has as its system Pseudomonas aeruginosa. Nature of the experiment: Binding affinity to Pseudomonas aeruginosa apo Heme oxygenase expressed in Escherichia coli BL21(DE3) after 4 hrs by STD-NMR analysis. The method in brief:
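STD-NMR at 25 °C, 500 MHz: inhibitor-saturated solution (50 mM sodium phosphate, 100 mM NaCl, D2O, pH 7.4, stood about 4 h, centrifuged) mixed with 3−4 μM HemO; inhibitor about 5 mM by TSP reference. Selective saturation 2 s via 50 ms Gaussian pulses; repeated with 10 s interscan delay. Strongest-saturated proton set to 100%.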

Experiment [3] deals with Pseudomonas aeruginosa. The experiment is described as follows: Binding affinity to Pseudomonas aeruginosa apo Heme oxygenase expressed in Escherichia coli BL21(DE3) assessed as shift in specific resonance at 4.2 mM after 2 hrs by chemical shift NMR analysis. The method in brief:
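15N-labeled apo-HemO at 1.2 mM (50 mM phosphate, 100 mM KCl, 95% H2O/5% D2O) with inhibitor at 0, 0.7, 1.05, 2.1 or 4.2 mM; inhibitor dissolved into protein 2 h at room temperature, centrifuged. 1H−15N TROSY-HSQC at 25 °C; combined shift Δppm = sqrt(ΔδHN² + (0.2·ΔδN)²).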

Experiment [4] is described as follows: Binding affinity to Pseudomonas aeruginosa apo Heme oxygenase expressed in Escherichia coli BL21(DE3) assessed as decrease in tryptophan fluorescence. The method in brief:
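Apo-HemO held at 1 μM in 20 mM Tris-HCl (pH 7.5), titrated with inhibitor 0.05−500 μM. Excitation 295 nm, emission scanned 300−500 nm; fluorescence decrease at 330 nm used in 1/ΔA vs 1/[I] reciprocal plot, slope giving KD. Mean of three separate experiments.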

Experiment [5] relates to Pseudomonas aeruginosa. Nature of the experiment: Antimicrobial activity against Pseudomonas aeruginosa FRD1. In kind it is functional. The method in brief: (§1)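 Strains grown from single colony 8 h at 37 °C in LB, diluted to OD600 0.05, incubated in LB alone or with 250−1500 μM compound. OD600 read at 6, 12 and 24 h, blank with matching inhibitor concentration subtracted. MIC50 averaged from three separate experiments.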

The test system of experiment [6] is Pseudomonas aeruginosa. The experiment is described as follows: Antimicrobial activity against Pseudomonas aeruginosa WR5. In kind it is functional. In outline:
as §1

Experiment [7] has as its system Pseudomonas aeruginosa. The experiment is described as follows: Antimicrobial activity against Pseudomonas aeruginosa PAO1. In kind it is functional. The method in brief: as §1
The test system of experiment [8] is Pseudomonas aeruginosa. Nature of the experiment: Antimicrobial activity against Pseudomonas aeruginosa PAO1 infected in Caenorhabditis elegans glp-4(bn2) assessed as reduction in CFU at 250 ug/ml by serial dilution method. In kind it is functional, organism-based. The method in brief: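 Infected worms (PAO1, 12 h on PGS agar) moved to E. coli OP50 plates with inhibitor; at 24, 48, 72 and 96 h, 10 live worms washed three times in M9 with 1 mM sodium azide, disrupted with 1.0 mm silicon carbide beads by vortexing 1 min, debris pelleted, lysate serially diluted and plated on PIA for cfu. Uninfected and untreated infected worms as controls.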

≈ marks a conversion by molar mass, not a printed value. Calls of active or inactive are those of the source. The calls are words filed in the database; no cut-off is given here.

One may read the Kd as a measure of binding affinity in units of concentration. By MIC50 is commonly meant an inhibitory concentration at the 50% level, which refers to growth in some studies and to a panel of isolates in others. Low readings indicate higher susceptibility, high ones lower susceptibility. For `CN(C)c1ccc(/C=N/NC(=N)N)cc1`, the outcome in the experiment with Pseudomonas aeruginosa [1], in the experiment on Pseudomonas aeruginosa [2], in the experiment on Pseudomonas aeruginosa [3] and in the experiment with Pseudomonas aeruginosa [8] was Active. Further, the Kd in experiment [4] came out at 31.2 µM. The figures for the MIC50 in the experiment on Pseudomonas aeruginosa [5], with Pseudomonas aeruginosa [6] and in the experiment with Pseudomonas aeruginosa [7] were 190 µg/mL (≈ 926 µM), 210 µg/mL (≈ 1020 µM) and 250 µg/mL (≈ 1220 µM), respectively.
For `O=C(O)/C=C/C(=O)Nc1ccc(Oc2ccccc2)cc1`, the Kd in experiment [4] worked out at 29.3 µM. Further, the MIC50 in the experiment with Pseudomonas aeruginosa [5] is 750 µg/mL (≈ 2650 µM); in the experiment on Pseudomonas aeruginosa [6], 800 µg/mL (≈ 2820 µM); in the experiment on Pseudomonas aeruginosa [7] it was 1000 µg/mL (≈ 3530 µM).
For `O=C(O)/C=C/C(=O)Nc1ccc(Nc2ccccc2)cc1`, the result in the experiment with Pseudomonas aeruginosa [1], in the experiment with Pseudomonas aeruginosa [2] and with Pseudomonas aeruginosa [3] was Active. Also, the dissociation constant Kd in experiment [4] stood at 18.4 µM. The MIC50 worked out at 950 µg/mL (≈ 3370 µM) with Pseudomonas aeruginosa [5], 1100 µg/mL (≈ 3900 µM) with Pseudomonas aeruginosa [6] and 1200 µg/mL (≈ 4250 µM) in the experiment with Pseudomonas aeruginosa [7].
